Most compounds without a hit are left out; they make up all but 4.6% or so of the library.
OX1R antag-1: antagonists of human orexin 1 receptor. O43613. CHO/OX1R cells, Fluo-8 calcium fluorescence, orexin A. inhibition, % at 5 µM. 0.43% of 330,000 active;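 active = inhibition above its plate's threshold, mean inhibition of all tested compounds on the plate plus 3 SD, cut at about 37% in these data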
Target sequence (O43613 whole entry, looked up): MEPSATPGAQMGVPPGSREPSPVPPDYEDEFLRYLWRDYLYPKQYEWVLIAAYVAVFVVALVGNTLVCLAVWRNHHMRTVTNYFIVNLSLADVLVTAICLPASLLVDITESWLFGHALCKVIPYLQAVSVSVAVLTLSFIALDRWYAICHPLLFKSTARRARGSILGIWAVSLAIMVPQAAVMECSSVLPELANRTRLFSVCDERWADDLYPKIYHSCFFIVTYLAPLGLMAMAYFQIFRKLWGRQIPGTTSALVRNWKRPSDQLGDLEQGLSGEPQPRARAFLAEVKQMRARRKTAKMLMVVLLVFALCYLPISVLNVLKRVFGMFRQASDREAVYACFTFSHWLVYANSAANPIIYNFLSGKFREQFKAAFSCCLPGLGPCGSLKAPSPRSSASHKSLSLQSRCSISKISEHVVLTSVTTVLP
TAAR1 antag: antagonists of human TAAR1. Q96RJ0. CHO RD-HGA16 TAAR1, Fluo-8 calcium fluorescence, antagonist. inhibition, % at 3 µM. 1.5% of 360,000 active. AID 624466;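 active = inhibition above a per-plate cutoff, the mean inhibition of test compounds on that plate plus 3 SD, cut at about 49% in these data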
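Material: CHO RD-HGA16 cells bearing hTAAR1; compound dosing: one-point dosing, 3 µM nominal final; schedule: dye loading 75 min at 37 °C, then 30 min room temperature; measured by: calcium fluorescence with Fluo-8; control set: vehicle and agonist controls; replication: n of 1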
OX1R antag-2: blocks the human orexin 1 receptor; 1.8% of 330,000 active; AID 485270; O43613; inhibition, % at 6.6 µM; OX1R-expressing cells, FRET antagonist read-out; in the data active = inhibition mostly above about 38%, no sharp cut-off; inactive = mostly below about 40%
GPR7 antagonist: antagonists of human GPR7 (neuropeptides B/W receptor 1). P48145. GPR7-expressing cells, fluorescence antagonist assay. inhibition, % at 4.4 µM. 1.1% of 290,000 active; in the data active = inhibition above about 16%, passing the limit was not always enough;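 also: cells stimulated with the agonist NPW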
Target sequence (P48145 whole entry, looked up): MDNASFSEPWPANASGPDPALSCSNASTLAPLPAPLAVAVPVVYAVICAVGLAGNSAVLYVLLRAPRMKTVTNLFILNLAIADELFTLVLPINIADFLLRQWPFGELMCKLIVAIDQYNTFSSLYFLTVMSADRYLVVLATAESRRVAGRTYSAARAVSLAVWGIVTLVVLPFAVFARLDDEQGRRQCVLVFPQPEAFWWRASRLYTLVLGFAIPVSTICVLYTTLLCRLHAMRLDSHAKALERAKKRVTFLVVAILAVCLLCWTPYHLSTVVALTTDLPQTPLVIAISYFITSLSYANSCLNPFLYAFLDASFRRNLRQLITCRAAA
CHO parental Ca: signal in parental CHO cells, OX1R antagonist counter-screen; parental CHO-K1, ATP-induced calcium, Fluo-8 fluorescence; inhibition, % at 5.6 µM; 0.63% of 330,000 active; AID 463079;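 active = inhibition above that plate's mean sample inhibition plus 3 SD, cut at about 26% in these data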
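Material: parental CHO cells / Compound: single nominal dose of 5.6 µM per compound / Signal: Fluo-8 fluorescence / Replicates: singlicate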
TAAR1 ag: human TAAR1 agonism | CHO RD-HGA16 TAAR1, Fluo-8 calcium fluorescence; vehicle wells 0%, saturating PEA agonist 100% | AID 624467 | 0.99% of 360,000 active | activation, % at 3 µM;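 active = activation above the mean activation of all test compounds in the run plus 3 SD, cut at about 38% in these data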
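Assay system – CHO-derived RD-HGA16 cells with stable Gα16 and human TAAR1 · Compound dosing – one-point dosing at 3 µM (nominal) · Incubation – 17-24 h seeding, 75 min 37 °C dye, 30 min RT · Measured by – kinetic Fluo-8 calcium fluorescence · Control set – DMSO vehicle as 0%, PEA at EC100 as 100% · Repeats – single well for each compound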
nonsel antag count: nonselective antagonist in TAAR1 antagonist counter-screen; shares compounds with TAAR1 antag; 77% of 2,400 active; AID 651780; inhibition, % at 3 µM; counterscreen cell line, calcium fluorescence, antagonist mode; in the data active = inhibition above about 22%;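 also: CHO-Ga16 host cells stimulated with ATP at an EC80 level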
TAAR1 ant conf: human TAAR1 antagonism, confirmed; shares compounds with TAAR1 antag; TAAR1-expressing cells, fluorescence antagonist read-out; inhibition, % at 3 µM; 40% of 2,400 active; AID 651785; in the data active = inhibition above about 49%;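 also: CHO-Ga16 host cells challenged with agonist PEA near its EC80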
Ga16 nonsel ag: nonselective Ga16 agonist in TAAR1 antagonist counter-screen; AID 651953; 18% of 2,400 active; activation, % at 3 µM; shares compounds with TAAR1 antag; Ga16-expressing cells, calcium fluorescence, agonist counterscreen; in the data active = activation above about 12%
TAAR1 ag counter: activates human TAAR1 in antagonist counter-screen. shares compounds with TAAR1 antag. hTAAR1 cell line, fluorescence activation, agonist mode. activation, % at 3 µM. 2% of 2,400 active. AID 651955; in the data active = activation above about 37%;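 also: CHO cells stably expressing TAAR1 with calcium dye readout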
A number is an active result; i = inactive; nt = no result given.

SMILES	OX1R antag-1	TAAR1 antag	OX1R antag-2	GPR7 antagonist	CHO parental Ca	TAAR1 ag	nonsel antag count	TAAR1 ant conf	Ga16 nonsel ag	TAAR1 ag counter
CC(C)(C)c1ccc(CC(=O)N2CCC2(C)C(=O)NS(=O)(=O)c2ccc(C#N)cc2)cc1 (centres undefined)	nt	i	nt	nt	nt	i	nt	nt	nt	nt
C=CC[C@H](CC(=O)NCCO)C(=O)N[C@H](COC(=O)[C@H](CC=C)CC(=O)OC(C)(C)C)Cc1c[nH]c2ccccc12	i	49.0	i	nt	i	i	i	i	i	i
CCOC1=C2CN(S(=O)(=O)c3ccc(C)cc3)C(c3ccc(C)cc3)CC2N(S(=O)(=O)c2ccc(C)cc2)C(c2ccccc2)C1 (centres undefined)	nt	i	nt	nt	nt	i	nt	nt	nt	nt
c1ccc(-c2nc(SCc3nc4ccccc4[nH]3)c3oc4ccccc4c3n2)cc1	i	54	i	nt	i	i	i	i	i	i
C[C@]12C[C@H](O)[C@@H]3c4ccc(O)cc4CCC3[C@@H]1CCC2=O (some centres undefined)	i	i	i	i	i	i	nt	nt	nt	nt
CN(C(=O)CCc1nc2ccccc2c(=O)[nH]1)C1CCS(=O)(=O)C1 (centres undefined)	i	i	i	nt	i	i	nt	nt	nt	nt
COC(=O)c1sc2ncn(-n3c(C)ccc3C)c(=O)c2c1C	i	i	i	i	i	i	nt	nt	nt	nt
CC(C)CCNC(=O)c1cc(-c2cccs2)nc2ccccc12	i	66	i	i	i	i	29	i	i	i
Cc1nc2ccc(NC(=O)c3ccc(S(=O)(=O)N(C)c4ccccc4)cc3)cc2s1	i	59	i	i	i	i	33	53	i	i
Cc1onc(-c2ccccc2)c1C(=O)NN=Cc1cc(Cl)cc(Cl)c1O	nt	i	nt	nt	nt	i	nt	nt	nt	nt
CCC(C)Sc1ccc(-c2nc3cnccn3c2NC2CCCCC2)cc1 (centres undefined)	i	i	i	nt	i	i	nt	nt	nt	nt
Cc1nc(-c2ccc(F)cc2)c(CC(=O)N2CCN(S(=O)(=O)c3cccc(Cl)c3)CC2)s1	i	51.3	i	nt	i	i	24.8	i	i	i
O=C(Nc1ccc(CN2CCOCC2)cc1)c1cccc(-c2cc3ccccc3oc2=O)c1	i	64	i	i	i	i	27	i	i	i
COc1ccc(NC(=O)C2(C)Cc3c(-c4cccc(C(F)(F)F)c4)ccnc3O2)cn1 (centres undefined)	nt	i	nt	nt	nt	i	nt	nt	nt	nt
CC(C)(C)c1ccc(OCCCC(=O)Nc2ccc(S(N)(=O)=O)cc2)cc1	i	i	i	i	i	i	nt	nt	nt	nt
Cc1ccc(C)c(-c2cc(C(=O)Nc3cccnc3)c3ccccc3n2)c1	i	61	i	i	i	i	25	49	13	i
O=C(NCCCc1ccccc1)c1ccccc1	i	i	i	i	i	i	nt	nt	nt	nt
COCc1cc(CN2CCN(Cc3ccsc3)C(CCO)C2)ccc1OC (centres undefined)	i	i	i	i	i	i	nt	nt	nt	nt
CCOc1ccccc1N(CC(=O)Nc1cccc(OC)c1)S(=O)(=O)c1ccccc1	i	52	i	i	i	i	i	i	i	i
Cc1c(C(=O)N2CCN(c3ccccc3)CC2)oc2c1C(=O)CC(C)(C)C2	i	67	i	i	i	i	30	53	i	i
CN(C)c1ccc(C#Cc2ccc3cc(CCCO)oc(=O)c3c2)cc1	i	i	i	nt	i	i	nt	nt	nt	nt
c1ccc(C[C@H]2CNCCN2CCc2cccc3ccccc23)cc1	i	i	i	nt	i	i	nt	nt	nt	nt
CCOC(=O)c1sc(N)c(C#N)c1CSc1nnc(C2CCCCC2)n1N	i	i	i	i	i	i	nt	nt	nt	nt
Cc1cc2n(n1)SC(Nc1ccc(F)c(Cl)c1)N2 (centres undefined)	i	i	i	i	i	i	nt	nt	nt	nt
O=C1CC[C@@H](CN(Cc2ccccn2)Cc2nc(-c3ccc(C(F)(F)F)cc3)no2)N1	i	i	i	i	i	i	nt	nt	nt	nt
SMILES	OX1R antag-1	TAAR1 antag	OX1R antag-2	GPR7 antagonist	CHO parental Ca	TAAR1 ag	nonsel antag count	TAAR1 ant conf	Ga16 nonsel ag	TAAR1 ag counter
CC(C#N)(NC(=O)CN1CCN(S(=O)(=O)c2ccc(Br)cc2Cl)CC1)C1CC1 (centres undefined)	i	i	i	nt	i	i	nt	nt	nt	nt
O=C(N/N=C/c1cccc(NC(=O)c2ccc(Cl)cc2)c1)c1cccc(O)c1	i	73	i	i	i	i	26	i	i	i
C=C(CN(C)C)C(=O)c1ccc2c(c1)OCO2	nt	i	nt	nt	nt	i	nt	nt	nt	nt
CCOc1ccc(NC(=O)c2ccc(NC(=O)c3ccc(CN4CCOCC4)cc3)cc2)cc1	i	61	i	i	i	i	29	i	i	i
CC(=O)Nc1cccc(NC(=O)c2cc(-c3cccnc3)nc3ccc(Cl)cc23)c1	i	86	i	i	i	i	31	55	i	i
COc1ccc(NC(=O)Nc2ccc3c(c2)CCC3)cc1OC	i	i	i	i	i	i	nt	nt	nt	nt
COc1cccc(N2CCN(C(=O)C3CCCN(c4ncnc5c4nc4n5CCCCC4)C3)CC2)c1 (centres undefined)	i	54.6	i	i	i	i	34.3	48.6	12.3	i
O=C(c1cc(-c2cccs2)nc2ccccc12)N1CCN(S(=O)(=O)c2cccc(F)c2)CC1	i	52	i	i	i	i	34	i	i	i
CC(C)C(=O)Nc1cccc(C(=O)OCC(=O)c2ccc(Cl)cc2Cl)c1	i	78	i	i	i	i	54	61	14	i
O=S(=O)(c1ccc(F)cc1F)N1CCCN(c2ccc(C(F)(F)F)cn2)CC1	i	i	i	i	i	i	nt	nt	nt	nt
COCCCNC(=O)/C(C#N)=C/c1c(N2CCN(c3ccccc3)CC2)nc2c(C)cccn2c1=O	i	50	i	i	i	i	i	i	i	i
O=C(COc1ccc(Cl)cc1)Nc1cccc(-c2ccc(N3CCOCC3)nn2)c1	i	68	i	nt	i	i	32	i	i	i
CC1(C)CC(=O)c2c(nc(SCC(=O)Nc3nsc(-c4ccccc4)n3)c(C#N)c2-c2ccccc2)C1	i	i	i	i	i	i	nt	nt	nt	nt
COC(=O)C1=C(C)N(Cc2ccc(C(F)(F)F)cc2)C(=NCc2ccc3c(c2)OCO3)NC1c1cccc(Cl)c1 (centres undefined)	nt	49	nt	nt	nt	i	31	i	14	i
Cc1ccccc1C(=O)Oc1ccc(-c2csnn2)cc1	i	i	i	i	i	i	nt	nt	nt	nt
O=C1c2ccccc2C(Nc2ccc3c(c2)OCCO3)N1Cc1ccc2c(c1)OCO2 (centres undefined)	i	63.1	i	i	i	i	i	i	i	i
Cc1ccc(-c2csc(N3CCN(CCCn4c(-c5ccncc5)nc5ccccc54)CC3)n2)cc1	i	55.5	i	i	i	i	24.7	i	i	i
N#C/C(=C\c1ccc(Sc2ccccc2)o1)c1nc2ccccc2[nH]1	i	i	i	i	i	i	nt	nt	nt	nt
